Test results reported in ChEMBL document CHEMBL3297708, “Lead optimization of a novel series of imidazo[1,2-a]pyridine amides leading to a clinical candidate (Q203) as a multi- and extensively-drug-resistant anti-tuberculosis agent” (J Med Chem, 2014).
Values after ≈ are worked out from the molar mass of the structure shown.

What was measured:
[1] = tested on: Mycobacterium tuberculosis; assay: Antimycobacterial activity against Mycobacterium tuberculosis H37Rv in macrophages; assay type: functional
Procedure, shortened: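 M. tuberculosis H37Rv replicating inside macrophages; intracellular MIC80 determined, i.e. concentration inhibiting 80% of growth.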

[2] = Half life in human liver microsomes; assay type: ADME
Procedure, shortened: (§1)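 Metabolic stability measured by incubation in human or mouse liver microsomal preparations; half-life reported.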

[3] = Volume of distribution at steady state in mouse at 2 mg/kg, iv; assay type: ADME, organism-based; design: dose 2 mg/kg, route intravenous; settings: in vivo, read-out: Vdss
Procedure, shortened: (§2)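 Mice dosed at 2 mg/kg i.v. and 10 mg/kg p.o.; plasma sampled and PK parameters (half-life, clearance, volume of distribution, Cmax, Tmax, AUC, oral bioavailability) derived from the plasma concentration–time profiles.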

[4] = Elimination half life in mouse at 2 mg/kg, iv; assay type: ADME, organism-based; design: dose 2 mg/kg, route intravenous; settings: in vivo, read-out: beta t1/2 (converted); procedure, shortened: as §2
[5] = Clearence in mouse at 2 mg/kg, iv; assay type: ADME, organism-based; design: dose 2 mg/kg, route intravenous; settings: in vivo; procedure, shortened: as §2
[6] = Tmax in mouse at 10 mg/kg, po; assay type: ADME, organism-based; design: dose 10 mg/kg, route oral; settings: in vivo; procedure, shortened: as §2
[7] = Half life in mouse liver microsomes; assay type: ADME; procedure, shortened: as §1
[8] = Solubility of the compound in aqueous solution at pH 2.1; assay type: physicochemical
[9] = Solubility of the compound in phosphate buffer at pH 7.4; assay type: physicochemical
Cytochrome P450 2D6 = Cytochrome P450 2D6 (Homo sapiens, UniProt P10635); assay: Inhibition of recombinant CYP2D6 (unknown origin) by LC/MS/MS analysis; assay type: ADME
Procedure, shortened: (§3)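 Recombinant CYP enzymes (5 pmol/mL) with substrate, in 100 mM potassium phosphate pH 7.4, 3.3 mM MgCl2, with or without 1 mM NADPH; incubated 10 min (CYP1A2, CYP2C9), 20 min (CYP2C19, CYP2D6), or 3 min (CYP3A4); stopped with cold stop solution containing tolbutamide internal standard; metabolite measured by LC-MS/MS.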

[10] = tested on: Mycobacterium tuberculosis; assay: Antimycobacterial activity against Mycobacterium tuberculosis H37Rv in liquid broth culture medium; assay type: functional
Procedure, shortened: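 M. tuberculosis H37Rv replicating in liquid broth culture medium; MIC80 determined, i.e. concentration inhibiting 80% of growth.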

[11] = Half life in mouse at 10 mg/kg, po; assay type: ADME, organism-based; design: dose 10 mg/kg, route oral; settings: in vivo; procedure, shortened: as §2
Cytochrome P450 2C9 = Cytochrome P450 2C9 (Homo sapiens, UniProt P11712); assay: Inhibition of recombinant CYP2C9 (unknown origin) by LC/MS/MS analysis; assay type: ADME; procedure, shortened: as §3
Cytochrome P450 1A2 = biological target: T1, Cytochrome P450 1A2 (Homo sapiens, UniProt P05177); assay: Inhibition of recombinant CYP1A2 (unknown origin) by LC/MS/MS analysis; assay type: ADME; procedure, shortened: as §3
T1 sequence (P05177 whole entry): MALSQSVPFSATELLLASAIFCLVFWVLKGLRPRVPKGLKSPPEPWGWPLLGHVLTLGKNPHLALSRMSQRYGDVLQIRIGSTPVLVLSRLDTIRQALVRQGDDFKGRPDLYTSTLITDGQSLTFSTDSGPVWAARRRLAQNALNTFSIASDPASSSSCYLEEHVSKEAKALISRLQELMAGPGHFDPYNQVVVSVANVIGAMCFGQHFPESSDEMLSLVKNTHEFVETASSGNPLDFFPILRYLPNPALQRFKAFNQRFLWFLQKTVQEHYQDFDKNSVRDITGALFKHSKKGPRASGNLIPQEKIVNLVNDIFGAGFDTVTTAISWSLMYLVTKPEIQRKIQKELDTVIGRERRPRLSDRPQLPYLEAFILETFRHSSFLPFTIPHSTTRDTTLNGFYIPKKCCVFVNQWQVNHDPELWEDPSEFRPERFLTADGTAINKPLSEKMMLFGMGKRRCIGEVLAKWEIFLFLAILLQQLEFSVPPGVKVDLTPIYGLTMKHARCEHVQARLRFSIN

Cytochrome P450 2C19 = Cytochrome P450 2C19 (Homo sapiens, UniProt P33261); assay: Inhibition of recombinant CYP2C19 (unknown origin) by LC/MS/MS analysis; assay type: ADME; procedure, shortened: as §3
[12] = Oral bioavailability in mouse at 10 mg/kg; assay type: ADME, organism-based; settings: in vivo; procedure, shortened: as §2
[13] = AUC (0 to infinity) in mouse at 10 mg/kg, po; assay type: ADME, organism-based; design: time infinity, dose 10 mg/kg, route oral; settings: plasma; procedure, shortened: as §2
[14] = Cmax in mouse at 10 mg/kg, po; assay type: ADME, organism-based; design: dose 10 mg/kg, route oral; settings: in vivo; procedure, shortened: as §2
Cytochrome P450 3A4 = Cytochrome P450 3A4 (Homo sapiens, UniProt P08684); assay: Inhibition of recombinant CYP3A4 (unknown origin) by LC/MS/MS analysis; assay type: ADME; procedure, shortened: as §3
[15] = tested on: Mycobacterium tuberculosis; assay: Antimycobacterial activity against Mycobacterium tuberculosis H37Rv infected in BALB/c mouse assessed as lung bacterial load at 10 mg/kg administered 3 weeks after infection via oral gavage for 28 days, five times per week measured per lung (reference value: 7.24 +/- 0.17 log10 CFU); assay type: functional
Procedure, shortened: (§4)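 BALB/c mice infected intranasally with 2 x10^2 to 2 x 10^3 CFU M. tuberculosis H37Rv; oral gavage treatment started 3 weeks post-infection, given five times per week for 28 days; lung bacterial burden enumerated as log10 CFU per lung; values reported ± spread; untreated infected mice as baseline.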

[16] = tested on: Mycobacterium tuberculosis; assay: Antimycobacterial activity against Mycobacterium tuberculosis H37Rv infected in BALB/c mouse assessed as lung bacterial load at 50 mg/kg administered 3 weeks after infection via oral gavage for 28 days, five times per week measured per lung (reference value: 7.24 +/- 0.17 log10 CFU); assay type: functional; procedure, shortened: as §4
[17] = tested on: Mycobacterium tuberculosis; assay: Antimycobacterial activity against Mycobacterium tuberculosis H37Rv infected in BALB/c mouse assessed as lung bacterial load administered 3 weeks after infection via oral gavage for 28 days, five times per week measured per lung; assay type: functional, organism-based; procedure, shortened: as §4
[18] = tested on: Mycobacterium tuberculosis; assay: Antimycobacterial activity against Mycobacterium tuberculosis H37Rv infected in BALB/c mouse assessed as lung bacterial load at 2 mg/kg administered 3 weeks after infection via oral gavage for 28 days, five times per week measured per lung (reference value: 7.24 +/- 0.17 log10 CFU); assay type: functional; procedure, shortened: as §4
[19] = tested on: Mycobacterium tuberculosis; assay: Antimycobacterial activity against Mycobacterium tuberculosis H37Rv infected in BALB/c mouse assessed as lung bacterial load at 15 mg/kg administered 3 weeks after infection via oral gavage for 28 days, five times per week measured per lung (reference value: 7.24 +/- 0.17 log10 CFU); assay type: functional; procedure, shortened: as §4

Cytochrome P450 2D6, sequence (P10635 whole entry): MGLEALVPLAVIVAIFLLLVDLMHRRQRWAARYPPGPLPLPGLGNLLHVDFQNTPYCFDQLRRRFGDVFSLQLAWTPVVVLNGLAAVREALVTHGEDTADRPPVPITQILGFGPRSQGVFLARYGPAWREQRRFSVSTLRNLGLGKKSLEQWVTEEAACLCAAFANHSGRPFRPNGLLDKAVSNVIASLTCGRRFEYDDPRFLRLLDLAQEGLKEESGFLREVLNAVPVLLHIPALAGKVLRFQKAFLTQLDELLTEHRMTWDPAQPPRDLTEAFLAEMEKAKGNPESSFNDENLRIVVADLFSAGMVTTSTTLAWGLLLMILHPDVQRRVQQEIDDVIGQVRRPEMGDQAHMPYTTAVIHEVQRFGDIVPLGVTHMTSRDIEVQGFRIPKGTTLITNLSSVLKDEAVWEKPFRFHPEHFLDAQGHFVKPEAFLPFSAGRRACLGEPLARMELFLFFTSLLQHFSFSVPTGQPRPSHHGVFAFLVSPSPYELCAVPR
Cytochrome P450 2C9, sequence (P11712 whole entry): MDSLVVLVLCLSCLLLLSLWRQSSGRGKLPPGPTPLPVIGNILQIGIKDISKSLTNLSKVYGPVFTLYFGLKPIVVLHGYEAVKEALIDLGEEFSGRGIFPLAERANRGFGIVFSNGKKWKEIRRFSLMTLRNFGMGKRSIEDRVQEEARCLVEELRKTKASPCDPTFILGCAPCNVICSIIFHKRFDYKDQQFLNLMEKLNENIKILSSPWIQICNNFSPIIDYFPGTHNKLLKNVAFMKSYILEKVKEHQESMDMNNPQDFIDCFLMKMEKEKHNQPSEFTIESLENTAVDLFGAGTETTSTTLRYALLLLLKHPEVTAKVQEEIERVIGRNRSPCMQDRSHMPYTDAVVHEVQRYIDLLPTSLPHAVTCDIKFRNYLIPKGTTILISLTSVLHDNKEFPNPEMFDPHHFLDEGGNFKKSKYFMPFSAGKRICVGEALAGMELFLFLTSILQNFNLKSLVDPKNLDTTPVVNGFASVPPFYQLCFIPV
Cytochrome P450 3A4, sequence (P08684 whole entry): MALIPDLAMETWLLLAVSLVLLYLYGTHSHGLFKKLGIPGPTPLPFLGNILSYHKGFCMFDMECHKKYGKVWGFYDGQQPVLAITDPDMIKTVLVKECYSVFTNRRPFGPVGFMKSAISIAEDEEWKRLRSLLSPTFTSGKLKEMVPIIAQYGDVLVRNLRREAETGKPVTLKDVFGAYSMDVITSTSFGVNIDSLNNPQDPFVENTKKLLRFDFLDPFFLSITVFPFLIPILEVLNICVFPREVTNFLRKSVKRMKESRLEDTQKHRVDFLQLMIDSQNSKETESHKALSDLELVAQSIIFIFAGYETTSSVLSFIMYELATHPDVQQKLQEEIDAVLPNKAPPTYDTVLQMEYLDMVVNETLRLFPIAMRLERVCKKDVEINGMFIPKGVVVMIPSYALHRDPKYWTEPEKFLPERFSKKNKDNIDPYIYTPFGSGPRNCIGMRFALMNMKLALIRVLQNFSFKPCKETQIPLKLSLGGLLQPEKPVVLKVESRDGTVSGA
Cytochrome P450 2C19, sequence (P33261 whole entry): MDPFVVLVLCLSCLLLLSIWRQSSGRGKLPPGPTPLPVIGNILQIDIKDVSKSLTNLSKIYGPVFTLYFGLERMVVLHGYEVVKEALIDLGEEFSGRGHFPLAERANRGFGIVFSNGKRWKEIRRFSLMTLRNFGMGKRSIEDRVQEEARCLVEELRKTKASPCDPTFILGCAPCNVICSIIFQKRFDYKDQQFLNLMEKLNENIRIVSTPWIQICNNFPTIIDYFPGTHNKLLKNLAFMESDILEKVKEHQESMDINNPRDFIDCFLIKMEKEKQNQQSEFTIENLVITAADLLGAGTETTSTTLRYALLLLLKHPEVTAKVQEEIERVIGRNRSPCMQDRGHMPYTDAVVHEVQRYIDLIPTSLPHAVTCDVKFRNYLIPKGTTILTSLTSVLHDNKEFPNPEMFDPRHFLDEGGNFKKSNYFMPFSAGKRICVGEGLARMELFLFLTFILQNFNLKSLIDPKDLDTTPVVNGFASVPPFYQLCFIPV

Compound | MIC80 [1] [nM] | half-life [2] [h] | Vd [3] [L/kg] | half-life [4] [h] | clearance [5] [mL/min/kg] | Tmax [6] [h] | half-life [7] [h] | solubility [8] [µg/mL] | solubility [9] [µg/mL] | IC50 (Cytochrome P450 2D6) [µM] | MIC80 [10] [nM] | half-life [11] [h] | IC50 (Cytochrome P450 2C9) [µM] | IC50 (Cytochrome P450 1A2) [µM] | IC50 (Cytochrome P450 2C19) [µM] | bioavailability [12] [%] | AUC(0-inf) [13] [ng·h/mL] | Cmax [14] [ng/mL] | IC50 (Cytochrome P450 3A4) [µM] | inhibition [17] | also measured
CCc1nc2ccc(Cl)cn2c1C(=O)NCc1ccc(N2CCC(c3ccc(OC(F)(F)F)cc3)CC2)cc1 [TELACEBEC] | 1.43 (≈ 0.797 ng/mL) | > 2 | 5.27 | 16.5 | 4 | 2 | > 2 | 41.5 (≈ 74.5 µM) | 1.71 (≈ 3.07 µM) | > 100 | 4 (≈ 2.23 ng/mL) | 23.4 | > 100 | > 100 | > 100 | 90.7 | 44100 | 1490 | > 100 |  | 
CCc1nc2cc(Cl)ccn2c1C(=O)NCc1ccc(N2CCC(c3ccc(OC(F)(F)F)cc3)CC2)cc1 | 3.7 (≈ 2.06 ng/mL) | > 2 | 14.3 | 62.3 | 3.15 | 2 | > 2 | 55.8 (≈ 100 µM) | 1.32 (≈ 2.37 µM) | > 100 | 4 (≈ 2.23 ng/mL) | 21.3 | 0.14 | > 100 | 0.29 | 80.2 | 27300 | 1990 | > 100 | Dose-dependent effect | log10cfu [15]: 5.72; log10cfu [16]: 5.65; log10cfu [18]: 6.23
NNC(=O)c1ccncc1 [ISONIAZID] | 617 (≈ 84.6 ng/mL) |  |  |  |  |  |  |  |  |  | 449 (≈ 61.6 ng/mL) |  |  |  |  |  |  |  |  | Dose-dependent effect | log10cfu [19]: 5.01
CCc1nc2cc(Cl)ccn2c1C(=O)NCc1ccc(N2CCN(c3ccc(F)cc3)CC2)cc1 | 0.3 (≈ 0.148 ng/mL) | > 2 | 0.877 | 6.15 | 1.9 | 2 | 0.555 |  |  | > 40 | 5.7 (≈ 2.8 ng/mL) | 9.4 | > 40 | > 40 | > 40 | 69.9 | 59600 | 4450 | > 40 |  | 
